From PubChem
PREPL inhibitor = PREPL enzyme inhibitors, primary screen, biochemical, fluorescence polarization; recombinant PREPL, fluorescence polarization activity-based probe; inhibition, % at 5.96 µM; 320,000 tested, 0.68% active; AID 2751, 2010; in the data active = inhibition above about 43%;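 note: 0% = enzyme with DMSO and 100% = wells lacking enzyme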
MEKK3 PB1 HTS = modulators of MEKK3-MEK5 PB1 binding, primary screen, biochemical, wildtype MEKK3, multiplex bead flow cytometry, Alexa488-MEK5. Mitogen-activated protein kinase kinase kinase 3 (Homo sapiens), Q99759. 290,000 tested, 1.4% active. bead-based flow cytometry, Alexa488-MEK5 binding to MEKK3; actives lie on both sides; 0 = blocked by unlabeled MEK5, 100 = vehicle. AID 1529, 2009. binding response (% of control), % at 10 µM;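 active = binding response more than 3 SD above or below the average of its plate-row segment, actives on both sides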;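 note: Alexa488 bead fluorescence after subtracting the streptavidin-only scavenger bead signal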
MEKK2 mut-MEK5 = MEK5 binding signal on mutant MEKK2 PB1, primary screen, biochemical, multiplex bead flow cytometry, Alexa488-MEK5. Alexa488-MEK5 binding to MEKK2 mutant. percent response, % at 10 µM. 290,000 tested, 0.35% active; in the data active = percent response above about 24%, passing the limit was not always enough
MEKK2wt PB1 HTS = modulators of MEK5 binding to wildtype MEKK2, primary screen, biochemical, multiplex bead flow cytometry, Alexa488-MEK5 | binding response (% of control), % at 10 µM | Mitogen-activated protein kinase kinase kinase 2 (Homo sapiens), Q9Y2U5 | Alexa488-MEK5 binding to MEKK2 WT; actives lie on both sides | 290,000 tested, 1.1% active; in the data active = binding response below about 67% or above about 130%
UBC13 polyUb = UBC13 polyubiquitin chain formation inhibitors, primary screen, biochemical, TR-FRET, uHTS; Ubiquitin-conjugating enzyme E2 N (Homo sapiens), P61088; inhibition, % at 20 µM; 330,000 tested, 0.47% active; AID 485273, 2010; in the data active = inhibition above about 45%, passing the limit was not always enough
Apaf1 inhib = inhibitors of human Apaf-1 apoptosome, primary screen, biochemical, DEVD-Rh110 fluorescence, uHTS | Apoptotic protease-activating factor 1 (Homo sapiens), O14727 | reconstituted apoptosome caspase-3 activity | inhibition, % at 20 µM | 330,000 tested, 0.71% active | AID 489030, 2010; active = inhibition of at least 40% at 20 µM;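 note: plate controls were DMSO wells for no effect and DEVD-CHO caspase inhibitor wells for full effect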
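Assay system: Apoptosome proteins | Medium: pH 7.5 Hepes buffer with CHAPS, BSA, DTT | Also added: Cytochrome c and DEVD-Rh110 substrate | Times: 30 min plus 50 min, RT | Detection: Rhodamine 110 fluorescence at Ex 480/Em 540 nm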
MEKK2wt confirm = modulators of MEK5 binding to wildtype MEKK2, confirmation, biochemical, single concentration, multiplex bead flow cytometry; shares compounds with MEKK3 PB1 HTS; 5,900 tested, 2.4% active; Alexa488-MEK5 binding to MEKK2 WT; actives lie on both sides; binding response (% of control), % at 10 µM; in the data active = binding response below about 16% or above about 210%; inactive = in between
MEKK2mut confirm = mutant MEKK2 PB1-MEK5 binding signal retest – biochemical, single concentration, multiplex bead flow cytometry, confirmation; shares compounds with MEKK3 PB1 HTS; Alexa488-MEK5 binding to MEKK2 mutant; percent response, % at 10 µM; 5,900 tested, 2% active; AID 1893, 2009; in the data active = percent response mostly above about 71%, no sharp cut-off; inactive = mostly below about 38%;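 note: higher means compound restores mutant binding toward wildtype level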
MEKK3 confirm = MEKK3 wild-type PB1 binding to MEK5, inhibitors, confirmation, biochemical, bead multiplex flow cytometry, single concentration, wildtype | Alexa488-MEK5 binding to MEKK3; active compounds read low | shares compounds with MEKK3 PB1 HTS | 5,900 tested, 1.8% active | binding response (% of control), % at 10 µM | AID 1894, 2009;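 active = binding response below 72% of control, or above a set upper limit, though filed actives all read lower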;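 note: 100% = DMSO only wells and 0% = binding blocked by excess unlabeled MEK5; lower values mean stronger disruption of MEK5 binding to MEKK3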
Starred values were filed as active, the others as inactive; x = no result shown; [ ] = another dose, or the depositor's remark. Shown are actives, neighbours in structure and some others; about 3.1% of the full set was active somewhere.

SMILES | PREPL inhibitor | MEKK3 PB1 HTS | MEKK2 mut-MEK5 | MEKK2wt PB1 HTS | UBC13 polyUb | Apaf1 inhib | MEKK2wt confirm | MEKK2mut confirm | MEKK3 confirm
Cn1c(=O)c2c(ncn2CC(=O)OCC(=O)Nc2cc(Cl)ccc2Cl)n(C)c1=O | -8.2 | 139.0* | -1.0 | 100.0 | 10.9 | 1.0 | 107.0 | 5.0 | 101.0
N#Cc1c(C(F)(F)F)cc(-c2ccccc2)[nH]c1=O | -8.2 | 127.0* | 4.0 | 122.0 | 9.0 | 6.8 | 106.0 | 5.0 | 107.0
CCOc1ccc2nc(NCCNC(=O)Nc3cccc(C)c3)c(C#N)cc2c1 | -3.8 | 95.0 | -7.0 | 90.0 | 1.8 | 1.7 | x | x | x
CN1CCN(C(=O)c2ccc3c(=O)n(-c4ccc(F)cc4)c(=S)[nH]c3c2)CC1 | 3.9 | 99.0 | 6.0 | 103.0 | 14.1 | -4.9 | x | x | x
CCOC(=O)Nc1ccc(C(=O)c2ccncc2)cc1 | 7.6 | 105.0 | 1.0 | 105.0 | -6.6 | -3.3 | x | x | x
COc1ccccc1C(CNC(=O)C(C)Oc1ccc(Br)cc1)N1CCCC1 (centres undefined) | 7.8 | x | x | x | 0.5 | 9.1 | x | x | x
O=S(=O)(Cc1ccccc1)N1CCc2ccccc21 | -5.3 | 90.0 | 74.0* | x | -18.0 | -7.3 | x | x | x
Cc1ccc(NC(=O)CSCC(=O)N(CCC(C)C)c2c(N)n(Cc3ccccc3)c(=O)[nH]c2=O)cc1 | x | x | x | x | -1.4 | 16.9 | x | x | x
Cc1ccc(C(=O)CN(C(=O)c2ccc(Cl)c(Cl)c2)N2C(=O)C3C4C=CC(C4)C3C2=O)cc1 (centres undefined) | -7.8 | 82.0*[inhibitor] | -10.0 | 86.0 | 3.5 | -4.1 | 100.0 | 0.0 | 100.0
Cc1cccc(NC(=O)CN2C(=O)S/C(=C\c3ccc(-c4cccc(C(=O)O)c4C)o3)C2=O)c1 | 4.2 | 102.0 | -1.0 | 98.0 | -3.6 | 19.0 | x | x | x
CCN1CCN(c2c(C=O)c(Cl)nc3ccc(OC)cc23)CC1 | 5.4 | 105.0 | 1.0 | 106.0 | -15.7 | 14.5 | x | x | x
COCCN(C(=S)Nc1cccc(OC)c1)C1CCN(C(C)=O)CC1 | 14.2 | 105.0 | 1.0 | 105.0 | -8.3 | 16.3 | x | x | x
CCNC(=S)NNC(=O)C1CCCCC1 | 2.4 | 2.0*[inhibitor] | -16.0 | 2.0*[inhibitor] | 0.0 | -6.5 | 103.0 | -9.0 | 99.0
O=[N+]([O-])c1cccc(N=NN(CCO)c2cccc([N+](=O)[O-])c2)c1 | 51.9* | 99.0 | 0.0 | 97.0 | 5.4 | 11.7 | x | x | x
Cc1cc(C(=O)Nc2ccc(C#N)cc2)on1 | x | 4.0*[inhibitor] | -49.0 | 8.0*[inhibitor] | 4.5 | -1.5 | 95.0 | -2.0 | 99.0
O=C(CN1C(=O)NC2(CCCCCC2)C1=O)c1ccccc1 | 0.9 | 105.0 | 4.0 | 103.0 | -15.7 | 3.6 | x | x | x
O=C(CN(C(=O)c1ccc(Cl)cc1Cl)N1C(=O)C2C3C=CC(C3)C2C1=O)c1ccc(F)cc1 (centres undefined) | -5.6 | 101.0 | 5.0 | 102.0 | 7.1 | 5.2 | x | x | x
N=c1scc(-c2ccccc2)n1/N=C/c1ccco1 | 14.8 | 103.0 | 55.0* | 108.0 | -5.7 | -2.2 | 87.0 | -2.0 | 95.0
CC1Cc2ccccc2N1S(=O)(=O)c1cccs1 (centres undefined) | 12.9 | 104.0 | 18.0 | 8.0*[inhibitor] | -2.5 | -7.7 | 87.0 | -12.0 | 91.0
COc1cc(NC(=O)COC(=O)c2ccc(C)c(S(=O)(=O)N3CCCCC3)c2)c(C)cc1[N+](=O)[O-] | -0.7 | 146.0* | 0.0 | 108.0 | -2.4 | 15.0 | 105.0 | 1.0 | 102.0
O=C1CCCC2=C1C(c1ccsc1)CC(=O)N2c1ccccc1 (centres undefined) | 1.8 | 97.0 | -2.0 | 97.0 | -7.5 | 7.9 | x | x | x
O=C(NNc1c(Cl)cncc1Cl)c1sccc1Cl | -2.3 | 132.0* | 27.0 | 128.0 | 3.7 | -24.0 | 99.0 | 1.0 | 104.0
C=CCNC(=S)/N=c1/ccccn1CCC | 5.0 | 75.0*[inhibitor] | -31.0 | 82.0 | -3.2 | -8.1 | 107.0 | 3.0 | 101.0
CCCn1c(C)cc(C(=O)COC(=O)c2ccc[nH]c2=O)c1C | 3.7 | 130.0* | 0.0 | 106.0 | -10.1 | 0.8 | 97.0 | -2.0 | 102.0
O=C(O)C1C2C=CC(O2)C1C(=O)NCCC1=CCCCC1 (centres undefined) | 16.2 | 1.0*[inhibitor] | -18.0 | 1.0*[inhibitor] | -8.6 | 18.7 | 107.0 | -1.0 | 103.0
SMILES | PREPL inhibitor | MEKK3 PB1 HTS | MEKK2 mut-MEK5 | MEKK2wt PB1 HTS | UBC13 polyUb | Apaf1 inhib | MEKK2wt confirm | MEKK2mut confirm | MEKK3 confirm
Clc1cccc(/C=N/Nc2ncnc3ccccc23)c1 | 40.0 | 101.0 | -3.0 | 96.0 | -2.8 | 27.7 | x | x | x
COc1cccc(OC)c1C(=O)NC(=S)NCc1cccnc1 | 2.3 | 100.0 | 4.0 | 104.0 | -10.4 | 3.6 | x | x | x
COc1ccc(NC(=O)CSc2ccc3c4c(cccc24)C(=O)c2ccccc2-3)cc1 | 9.1 | 93.0 | -9.0 | 56.0*[inhibitor] | -81.5 | 8.7 | 68.0 | -18.0 | 90.0
Cc1cc(C(C)(C)C)ccc1OCCOCCN1CCCC1 | 3.0 | 136.0* | 1.0 | 110.0 | 8.6 | -10.6 | 108.0 | -2.0 | 100.0
O=c1[nH]c(/C=C/c2ccc(Br)cc2)nc2c1cnn2-c1ccccc1 | -8.6 | 81.0 | -5.0 | 81.0 | 18.2 | -10.1 | x | x | x
COc1cc(Cl)c(C)cc1NC(=O)c1ccc(S(C)(=O)=O)cc1 | -0.8 | 45.0*[inhibitor] | -25.0 | 63.0 | -1.4 | -7.0 | 94.0 | -6.0 | 96.0
CCC(C(=O)NC(C)(C)C)N(C(=O)Cn1nnc(-c2ccccc2F)n1)c1cnc2ccccc2c1 (centres undefined) | 3.6 | 128.0* | 1.0 | 120.0 | -4.9 | -7.6 | 101.0 | 4.0 | 102.0
O=C1CC(N2CCN(c3ccc(F)cc3)CC2)C(=O)N1c1ccc2c(c1)OCO2 (centres undefined) | -1.4 | 2.0*[inhibitor] | -84.0 | 1.0*[inhibitor] | -13.6 | 3.2 | 103.0 | 4.0 | 102.0
CCOc1ccc(CN(C)C(C)C(=O)Nc2ccc([N+](=O)[O-])cc2Cl)cc1OC (centres undefined) | 1.0 | 139.0* | -2.0 | 98.0 | -6.5 | 16.4 | 103.0 | 3.0 | 100.0
